Laboratory results as given in publication PMC7445463 (Diabetologia, 2020).

Experiments:
[1] = ACCORD trial, cardiovascular autonomic neuropathy; assay type: in vivo, human; conditions: 95%CI 0.78 - 1.07
neprilysin [2] = biological target: neprilysin (Homo sapiens, UniProt P08473); experiment: Mixed meal after single dose sacubitril/valsartan, healthy males; assay type: in vivo; conditions: 194 mg sacubitril / 206 mg valsartan single dose
[3] = tested on: Primary human retinal microvascular endothelial cells (ACBRI-181); experiment: DMOG chemical hypoxia model; assay type: cell-based; conditions: DHA 50μM, AICAR 0.5mM; DMOG 400 μM 24h
Procedure, shortened: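 Primary human retinal microvascular endothelial cells (passage 6–8) grown in endothelial growth medium with 10% FBS. At 70% confluence, exposed 24 h to DMOG 400 μM with or without AICAR 0.5 mM or DHA 50 μM. HIF-1α, HIF-2α, VEGF, ZO-1 and vimentin assessed by immunofluorescence, plus a cell migration assay. AMPK activity by western blot.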

Rev-erbα = Rev-erbα agonist and antagonist in beta cells and human islets; assay type: cell-based
Procedure, shortened: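 Cells used were rat INS-1E, human EndoC-βH1 and human islets. Rev-erbα was modulated with agonist, antagonist or siRNA knock-down. Stress was glucotoxicity (INS-1E, EndoC-βH1) or cytokines (INS-1E, human islets). Glucose-induced insulin secretion was read by HTRF, apoptosis as cleaved caspase-3, and Rev-erbα protein by western blot.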

Arrb2+/+ beta cells = experiment: F-actin depolymerisation, phalloidin staining; assay type: cell-based, mouse; conditions: 1μmol/l
Procedure, shortened: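 F-actin depolymerisation assessed by Alexa Fluor 488-conjugated phalloidin staining. FAK phosphorylation assessed by immunofluorescence.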

[4] = 24-week empagliflozin appetite trial in overweight/obesity and T2D; assay type: in vivo, human
[5] = tested on: patients with T2D and CV disease; experiment: EMPA-REG OUTCOME post hoc analyses; parameters: species or system human; conditions: in vivo
rats with CHF = assay type: in vivo, rat; conditions: 30 mg/kg PO
[6] = tested on: isolated diabetic mouse hearts; experiment: Langendorff-perfused db/db hearts, stable isotope analysis
[7] = Empagliflozin 4-week crossover study, cardiac PET/CT; assay type: in vivo, human
Piezo1 [8] = biological target: Piezo1 (Homo sapiens, UniProt Q92508); experiment: Ca2+ imaging in human β-cells; assay type: cell-based
Procedure, shortened: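 Human β-cells loaded for Ca2+ imaging. Amplitude of glucose-induced [Ca2+]i oscillations recorded with and without a Piezo1-inhibiting test compound.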

Piezo1 [9] = biological target: Piezo1 (Mus musculus, UniProt E2JF22); experiment: In situ pancreas perfusion, insulin secretion
Sequence of Piezo1 (Mus musculus, UniProt E2JF22) (E2JF22 whole entry, the tested form may be a part): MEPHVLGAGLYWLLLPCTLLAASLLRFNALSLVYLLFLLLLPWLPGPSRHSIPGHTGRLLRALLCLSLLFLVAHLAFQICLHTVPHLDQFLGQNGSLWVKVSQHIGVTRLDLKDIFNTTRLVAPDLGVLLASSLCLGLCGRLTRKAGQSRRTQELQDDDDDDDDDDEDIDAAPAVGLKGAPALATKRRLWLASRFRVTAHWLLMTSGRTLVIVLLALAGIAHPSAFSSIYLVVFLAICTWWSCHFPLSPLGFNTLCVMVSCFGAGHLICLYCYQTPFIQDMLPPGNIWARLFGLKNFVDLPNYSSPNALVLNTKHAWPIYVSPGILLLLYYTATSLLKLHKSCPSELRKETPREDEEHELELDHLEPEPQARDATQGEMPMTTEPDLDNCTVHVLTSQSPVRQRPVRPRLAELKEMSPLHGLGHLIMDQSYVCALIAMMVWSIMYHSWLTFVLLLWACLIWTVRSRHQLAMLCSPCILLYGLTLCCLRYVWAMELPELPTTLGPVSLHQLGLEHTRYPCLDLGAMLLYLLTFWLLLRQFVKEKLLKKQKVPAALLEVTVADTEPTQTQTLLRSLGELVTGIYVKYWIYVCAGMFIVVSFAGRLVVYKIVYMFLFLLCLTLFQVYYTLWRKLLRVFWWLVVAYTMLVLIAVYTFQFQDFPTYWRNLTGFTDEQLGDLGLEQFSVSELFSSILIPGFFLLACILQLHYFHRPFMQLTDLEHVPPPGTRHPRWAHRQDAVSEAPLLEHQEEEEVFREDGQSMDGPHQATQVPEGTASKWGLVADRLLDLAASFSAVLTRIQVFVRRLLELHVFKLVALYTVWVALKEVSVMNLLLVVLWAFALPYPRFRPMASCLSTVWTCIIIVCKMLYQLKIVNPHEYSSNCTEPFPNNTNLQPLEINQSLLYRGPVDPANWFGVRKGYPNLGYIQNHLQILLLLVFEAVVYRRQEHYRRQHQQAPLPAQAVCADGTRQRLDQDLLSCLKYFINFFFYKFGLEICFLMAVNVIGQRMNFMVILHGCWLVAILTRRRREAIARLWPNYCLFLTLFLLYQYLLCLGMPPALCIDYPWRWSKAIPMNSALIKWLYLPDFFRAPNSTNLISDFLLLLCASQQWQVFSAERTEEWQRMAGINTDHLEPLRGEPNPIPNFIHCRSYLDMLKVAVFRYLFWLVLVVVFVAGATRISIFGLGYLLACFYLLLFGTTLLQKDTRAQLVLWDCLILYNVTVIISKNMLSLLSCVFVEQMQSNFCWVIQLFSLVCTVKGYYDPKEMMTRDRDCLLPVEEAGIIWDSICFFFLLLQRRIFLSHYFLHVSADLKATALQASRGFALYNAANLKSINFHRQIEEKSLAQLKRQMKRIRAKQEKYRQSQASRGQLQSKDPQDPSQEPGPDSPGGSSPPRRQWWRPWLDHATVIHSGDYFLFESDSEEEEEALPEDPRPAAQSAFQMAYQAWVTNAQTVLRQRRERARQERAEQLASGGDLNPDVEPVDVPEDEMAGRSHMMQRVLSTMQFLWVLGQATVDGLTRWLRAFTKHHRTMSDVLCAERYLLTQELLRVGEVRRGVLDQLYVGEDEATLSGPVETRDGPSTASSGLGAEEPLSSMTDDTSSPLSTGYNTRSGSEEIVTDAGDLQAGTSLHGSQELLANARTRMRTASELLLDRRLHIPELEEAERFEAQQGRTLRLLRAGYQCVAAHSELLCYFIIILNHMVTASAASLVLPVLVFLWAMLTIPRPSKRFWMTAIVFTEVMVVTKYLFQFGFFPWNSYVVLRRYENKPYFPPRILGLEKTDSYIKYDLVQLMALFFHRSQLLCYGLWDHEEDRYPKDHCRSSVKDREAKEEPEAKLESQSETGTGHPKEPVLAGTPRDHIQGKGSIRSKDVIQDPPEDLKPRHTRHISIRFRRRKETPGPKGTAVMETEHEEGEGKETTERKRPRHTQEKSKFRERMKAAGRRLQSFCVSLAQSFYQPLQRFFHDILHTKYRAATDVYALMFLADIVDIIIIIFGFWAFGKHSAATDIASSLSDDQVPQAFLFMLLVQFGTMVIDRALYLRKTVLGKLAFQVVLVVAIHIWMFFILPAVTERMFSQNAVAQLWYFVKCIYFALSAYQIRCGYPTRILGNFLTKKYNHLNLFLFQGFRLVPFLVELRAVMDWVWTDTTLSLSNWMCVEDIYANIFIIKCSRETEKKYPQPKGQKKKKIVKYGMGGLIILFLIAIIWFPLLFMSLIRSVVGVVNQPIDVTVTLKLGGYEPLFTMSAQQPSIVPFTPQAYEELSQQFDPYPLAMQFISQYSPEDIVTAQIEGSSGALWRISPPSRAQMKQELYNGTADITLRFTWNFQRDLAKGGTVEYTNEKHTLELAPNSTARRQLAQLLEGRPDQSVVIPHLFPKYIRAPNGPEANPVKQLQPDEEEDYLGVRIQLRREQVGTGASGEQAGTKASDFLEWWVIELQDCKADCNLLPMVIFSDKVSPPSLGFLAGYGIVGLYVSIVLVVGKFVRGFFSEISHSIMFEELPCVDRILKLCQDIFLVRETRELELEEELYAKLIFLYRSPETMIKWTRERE
Procedure, shortened: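 Mice were β-cell-specific Piezo1 knockouts (RIP-Cre+Piezo1f/f). Insulin secretion was measured by in situ pancreas perfusion.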

C2C12 murine myotubes = experiment: ATPγS glucose uptake; assay type: cell-based; conditions: 100 μM
[10] = i.v. beta-hydroxybutyrate infusion crossover study, T2D; assay type: in vivo, human
[11] = Intrajejunal metformin with or without bile exclusion or TCA, T2DM; assay type: in vivo, human; conditions: metformin with TCA 4 g supplementation; endogenous bile included
CAROLINA trial = assay type: in vivo, human; conditions: 5 mg; regardless of age group
CREDENCE trial = assay type: in vivo, human
[12] = tested on: patients with type 2 diabetes and CKD; experiment: CREDENCE acute eGFR decline; assay type: in vivo, human; conditions: week 3
Notch pathway = experiment: PHA-activated co-cultures of obASCs and MNCs; assay type: cell-based, human; conditions: PHA-activated obASC/MNC co-cultures
Procedure, shortened: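 Human obese adipose-derived stem cells were co-cultured with mononuclear cells under phytohemagglutinin A activation, with or without the Notch inhibitor DAPT. Separately, the stem cells were transfected or not with Dner-targeting siRNA. Cytokine secretion into the medium was measured by ELISA, and expression by RT-qPCR.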

[13] = EVOLVE study, insulin detemir in pregnancy; assay type: in vivo, human; conditions: 727 vs 730 women
Procedure, shortened: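 […] in women with pre-existing diabetes comparing the test basal insulin with another basal insulin. The primary endpoint was the number of women completing ≥22 weeks of gestation without major congenital malformations, perinatal death or neonatal death. It was analysed as crude and adjusted risk difference between treatment groups.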

[14] = tested on: differentiated adipocytes (wild type); experiment: Adipocyte glucose uptake after dexamethasone; assay type: cell-based, human; conditions: 0.3 μM/24 h; WT cultures; n=6
neprilysin [15] = biological target: neprilysin (Mus musculus, UniProt Q61391); experiment: Exogenous glucagon after sacubitril in mice; assay type: in vivo; conditions: 0.7 nmol/g; glucagon 96 ng/g; n=10
Sequence of neprilysin (Mus musculus, UniProt Q61391) (Q61391 whole entry): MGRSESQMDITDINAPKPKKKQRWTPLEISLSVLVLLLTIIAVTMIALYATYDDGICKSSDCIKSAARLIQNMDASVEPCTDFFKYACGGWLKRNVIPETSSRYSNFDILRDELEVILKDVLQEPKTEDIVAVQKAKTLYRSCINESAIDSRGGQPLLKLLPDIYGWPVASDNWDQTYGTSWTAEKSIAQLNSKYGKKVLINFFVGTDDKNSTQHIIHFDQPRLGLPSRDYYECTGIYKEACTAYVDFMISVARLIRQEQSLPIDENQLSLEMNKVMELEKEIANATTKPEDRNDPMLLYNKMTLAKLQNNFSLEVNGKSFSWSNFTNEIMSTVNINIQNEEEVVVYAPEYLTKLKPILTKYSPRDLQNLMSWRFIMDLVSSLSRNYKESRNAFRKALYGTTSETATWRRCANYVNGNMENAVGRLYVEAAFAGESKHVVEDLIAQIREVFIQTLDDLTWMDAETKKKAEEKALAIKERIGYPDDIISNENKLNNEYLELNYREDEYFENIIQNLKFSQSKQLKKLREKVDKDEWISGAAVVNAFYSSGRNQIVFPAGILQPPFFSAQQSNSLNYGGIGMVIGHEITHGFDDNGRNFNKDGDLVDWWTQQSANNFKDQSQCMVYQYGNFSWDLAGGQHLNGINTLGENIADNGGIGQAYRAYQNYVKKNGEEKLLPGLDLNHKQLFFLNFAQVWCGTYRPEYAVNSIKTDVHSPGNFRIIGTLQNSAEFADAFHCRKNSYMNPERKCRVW

adiponectin receptor = experiment: HFD-fed DBA/2J mice with AdipoRon, 9 weeks; assay type: in vivo, mouse; conditions: HFD supplemented with AdipoRon
[16] = db/db mice, empagliflozin alone or with linagliptin, 8 weeks; assay type: in vivo, mouse; conditions: 10 mg/kg (of each)
Procedure, shortened: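 Male 8-week-old db/db mice (BKS.Cg-Dock7m+/+Leprdb/J) received vehicle, SGLT2 inhibitor 10 mg/kg, or SGLT2 inhibitor plus DPP4 inhibitor (10 mg/kg each) for 8 weeks. Heterozygous db/+ mice served as non-diabetic controls. Plasma glucose, fructosamine, glycated albumin and urinary albumin-to-creatinine ratio were measured at weeks 0 and 8.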

[17] = tested on: patients with type 2 diabetes; experiment: Network meta-analysis of antidiabetic medications on blood pressure; parameters: species or system human
[18] = Brain insulin sensitivity by fMRI with intranasal insulin, prediabetes; assay type: in vivo, human; conditions: 25 mg qd, 8 weeks
[19] = HFD-induced obese mice, empagliflozin 8 weeks; assay type: in vivo, mouse; parameters: AUC glucose / AUC insulin: unit not given beside the values
[20] = Empagliflozin 24 weeks in T2DM and HFpEF; assay type: in vivo, human; conditions: after 24 weeks; baseline 126
[21] = iv bolus of purified MGO in mice, immune cell numbers; assay type: in vivo, mouse
[22] = tested on: human retinal endothelial cells (hRECs); experiment: MGO exposure of human retinal endothelial cells; assay type: cell-based; conditions: 500μM, 72h
[23] = 6 weeks
[24] = 1.5 mg once weekly; 95% CI 0.79, 0.99; cited from earlier work
[25] = 4-week treatment of DIO mice, body weight loss; assay type: in vivo, mouse; conditions: s.c., 4 weeks, human equivalent doses
[26] = seven- and ninety-day treatment

Sequence of neprilysin (Homo sapiens, UniProt P08473) (P08473 whole entry): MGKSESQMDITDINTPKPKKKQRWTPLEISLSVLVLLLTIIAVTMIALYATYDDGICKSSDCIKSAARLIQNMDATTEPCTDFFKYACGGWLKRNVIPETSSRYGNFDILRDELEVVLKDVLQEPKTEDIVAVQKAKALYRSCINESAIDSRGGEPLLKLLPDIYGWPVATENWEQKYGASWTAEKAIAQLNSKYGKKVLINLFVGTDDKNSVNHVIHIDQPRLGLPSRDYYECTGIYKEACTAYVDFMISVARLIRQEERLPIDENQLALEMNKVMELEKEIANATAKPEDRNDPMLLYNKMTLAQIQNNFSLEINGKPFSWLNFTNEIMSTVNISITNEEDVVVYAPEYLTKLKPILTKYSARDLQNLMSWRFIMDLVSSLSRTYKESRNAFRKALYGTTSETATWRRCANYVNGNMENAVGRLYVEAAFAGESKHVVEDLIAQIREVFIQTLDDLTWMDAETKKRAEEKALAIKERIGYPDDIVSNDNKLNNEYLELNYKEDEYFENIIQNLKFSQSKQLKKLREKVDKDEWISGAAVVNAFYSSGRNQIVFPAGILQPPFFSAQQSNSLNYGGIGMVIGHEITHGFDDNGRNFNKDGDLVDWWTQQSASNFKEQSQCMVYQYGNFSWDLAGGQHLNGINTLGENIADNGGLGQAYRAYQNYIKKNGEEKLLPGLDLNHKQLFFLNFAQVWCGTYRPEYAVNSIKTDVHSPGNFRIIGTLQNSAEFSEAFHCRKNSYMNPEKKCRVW

## CC(C)OC(=O)C(C)(C)Oc1ccc(C(=O)c2ccc(Cl)cc2)cc1 [Fenofibrate]
[1]
  CAN outcome OR: 0.91

## sacubitril / valsartan [sacubitril/valsartan]
Neprilysin [2]
  increase of postprandial glucagon levels (iAUC0-240 min): 2.7 fold

## NC(=O)c1ncn([C@@H]2O[C@H](COP(=O)(O)O)[C@@H](O)[C@H]2O)c1N [AICAR, 5-aminoimidazole-4-carboxamide ribonucleotide]
[3]
  DMOG-induced abnormalities (HIF, VEGF, ZO-1, vimentin, migration): fully prevented

## CCOC(=O)N1CCC(CN(Cc2ccc(Cl)cc2)Cc2ccc([N+](=O)[O-])s2)C1 (stereo not shown) [SR9009]
Rev-erbα; INS-1E cells and human islets
  decrease of glucose-stimulated insulin secretion: 70%

## O=C1NC(=O)/C(=C/c2ccc3c(c2)OC(F)(F)O3)S1 [AS604850]
Arrb2+/+ beta cells
  reduction of F-actin depolymerisation by GIP stimulation: ~ 30%

## OC[C@H]1O[C@@H](c2ccc(Cl)c(Cc3ccc(O[C@H]4CCOC4)cc3)c2)[C@H](O)[C@@H](O)[C@@H]1O [EMPA, empagliflozin]
[4]; 12-weeks, 3-hour mixed meal tolerance test, P = 0.003
  circulating PYY vs placebo: elevated
[4]; overall across follow-up, P = 0.016
  circulating GLP-1 vs placebo (GEE): higher
[5]
  patients with insulin dose reduction >10%: 14.0%
Rats with CHF; long-term (90 days)
  myocardial perfusion: increased
Rats with CHF; long-term (90 days), p=0.06
  exercise capacity: increased
Rats with CHF; [26]
  LV EDP: reductions
  LV ESP: increases
[6]; 1 μM, 35 min, 13C glucose perfusion, vehicle 58 ± 2
  13C labeling of lactate: 50 ± 3%
[6]; 1 μM, 35 min, vehicle 5.2 ± 0.8
  glucose-6-phosphate content: 3.3 ± 0.4 AU
[6]; 13C palmitate perfusion, vehicle 79 ± 1
  13C labeling of α-KG: 86 ± 1%
[7]; 18F-FDG PET, placebo 1.4±0.6
  myocardial glucose uptake (MGU): 0.6±0.6 μmol/100g/min
[7]; four weeks, placebo 9.4 ± 2.2
  48-hour mean blood glucose: 8.0 ± 0.9
[7]; in vivo
  reduction of postabsorptive myocardial glucose uptake: 57%
[7]; placebo 0.8±3
  circulating FFA: 1.0 ± 0.4 mmol/L
[7]; placebo 1.1±0.6
  FFA esterification rate: 1.3±0.7 μmol/100g/min
[7]; placebo 8.0±3.1
  myocardial FFA oxidation rate: 7.2±3.1 μmol/100g/min
[7]; placebo 9.1±3.2
  total FFA uptake rate: 8.4±3.6 μmol/100g/min
[7]; placebo 9.77 ± 1.34
  myocardial oxygen consumption: 8.97 ± 1.11 ml/100g/min
[7]; placebo 27.7±4.5
  myocardial external energy efficiency: 29.5±7.3%
[7]; placebo 65 ± 8
  3-hydroxybutyrate: 130 ± 17 µmol/L
[7]; placebo 92±8
  24-hour mean arterial pressure: 88±5 mmHg

## GsMTx4
Piezo1 [8]
  reduction of amplitude of glucose-induced [Ca2+]i oscillations: ~ 80%
Piezo1 [9]
  reduction of insulin release: > 30%

## CCOC(=O)C1Cc2ccccc2CN1C(=O)c1ccc(SC)s1 (stereo not shown) [SR8278]
Rev-erbα; glucotoxicity or cytokines, antagonist or siRNA
  attenuation of beta-cell apoptosis: ~ 30%

## Nc1ncnc2c1ncn2[C@@H]1O[C@H](CO[P@](=O)(O)O[P@](=O)(O)O[P@@](=O)(O)S)[C@@H](O)[C@H]1O [ATPγS]
C2C12 murine myotubes
  glucose uptake: increased glucose uptake

## CC(O)CC(=O)O (stereo not drawn) [Beta-hydroxybutyrate, beta-hydroxybutyrate]
[10]; n=17
  increase in heart rate vs placebo: 13.7 ± 1.2 bpm
[10]; placebo 0.1 ± 0.6
  beta-hydroxybutyrate levels during infusion: 2.4 ± 0.6 mM

## Clc1cccc(Cl)c1CSc1nnc(-c2cnccn2)s1 [yoda1]
Piezo1 [9]; glucose alone almost 3-fold
  increase of insulin secretion: ~ 7 fold

## C[C@H](CCC(=O)NCCS(=O)(=O)O)[C@H]1CC[C@H]2[C@@H]3[C@H](O)C[C@@H]4C[C@H](O)CC[C@]4(C)[C@H]3C[C@H](O)[C@]12C [TCA, taurocholic acid]
[11]
  plasma glucose iAUC 0-180 min: 568 ± 38 mmol·min/L

## CC#CCn1c(N2CCC[C@@H](N)C2)nc2c1c(=O)n(Cc1nc(C)c3ccccc3n1)c(=O)n2C [linagliptin]
CAROLINA trial
  hypoglycaemia rates vs glimepiride: significantly lower

## Cc1ccc([C@@H]2O[C@H](CO)[C@@H](O)[C@H](O)[C@H]2O)cc1Cc1ccc(-c2ccc(F)cc2)s1 [CANA, canagliflozin]
CREDENCE trial; 95% CI 0.47-0.80
  HHF alone HR vs placebo: 0.61
CREDENCE trial; 95% CI 0.57, 0.83, median 2.6 years
  HHF/CV death HR vs placebo: 0.69
CREDENCE trial; overall population
  reduction of risk of HHF/CV death: 31%
[12]
  participants with >30% decline: 4%

## C[C@H](NC(=O)Cc1cc(F)cc(F)c1)C(=O)N[C@H](C(=O)OC(C)(C)C)c1ccccc1 [DAPT]
Notch pathway
  IL-17A secretion: significantly inhibited

## insulin detemir [IDet]
[13]
  risk of major congenital malformations, perinatal or neonatal deaths vs other basal insulin: not associated with excess risk

## CC/C=C\C/C=C\C/C=C\C/C=C\C/C=C\C/C=C\CCC(=O)O [DHA, docosahexaenoic acid]
[3]
  DMOG-induced abnormalities (HIF, VEGF, ZO-1, vimentin, migration): fully prevented

## C[C@@H]1C[C@H]2[C@@H]3CCC4=CC(=O)C=C[C@]4(C)[C@@]3(F)[C@@H](O)C[C@]2(C)[C@@]1(O)C(=O)CO [dexamethasone]
[14]
  reduction of basal and insulin-stimulated glucose uptake: ~ 50%

## CCOC(=O)[C@H](C)C[C@@H](Cc1ccc(-c2ccccc2)cc1)NC(=O)CCC(=O)O [Sacubitril, sacubitril]
Neprilysin [15]
  increase of exogenous glucagon levels (iAUC0-60 min): 1.9 fold

## O=C(COc1ccc(C(=O)c2ccccc2)cc1)NC1CCN(Cc2ccccc2)CC1 [AdipoRon]
Adiponectin receptor
  HFD-induced weight gain: reduced

## OC[C@H]1O[C@@H](c2ccc(Cl)c(Cc3ccc(O[C@H]4CCOC4)cc3)c2)[C@H](O)[C@@H](O)[C@@H]1O [empagliflozin]
[16]
  plasma glucose, fructosamine, glycated albumin and UACR: decreased
[17]; CI -2.35 to -0.12
  systolic blood pressure, empagliflozin vs dapagliflozin: -1.24 mmHg
[17]; network meta-analysis
  diastolic blood pressure, mean difference versus placebo: -1.73 mmHg
[18]
  hypothalamic blood flow response to intranasal insulin: significant insulin-induced decrease
[19]; 10mg/kg, 8 weeks, HFD 49.5 ± 2.8
  body weight: 41.2 ± 1.5 g
[19]; HFD 17.6 ± 3.4
  fat mass: 10.7 ± 2.6 g
[19]; HFD 9617± 242
  AUC insulin: 6263 ± 337
[19]; HFD 38739± 1750
  AUC glucose: 27714 ± 1052
[20]
  left ventricular mass index (LVMI): 111,1 g/m2

## CC(=O)C=O [MGO, methylglyoxal]
[21]; 25μg iv bolus, after 10 min
  increase of circulating neutrophils vs PBS: 7 fold
[21]; 10 min post injection
  increase of hepatic neutrophils: 9 fold
[21]; after 10 min
  decrease of CD11b expression in the aorta: 19.9 fold
[21]; after 72h, control 24.2±6.8
  macrophage numbers in the liver: 35.7±6.5 macrophages per microscopic view
[22]
  impairment of tube formation capacity: ~ 70%
[22]; transwell assay
  impairment of cell migration: ~ 30%

## CCOc1ccc(Cc2cc([C@@H]3O[C@H](CO)[C@@H](O)[C@H](O)[C@H]3O)ccc2Cl)cc1 [DAPA, dapagliflozin]
[23]; 10 mg/day
  hepatic uptake of fatty acids vs placebo: increased
[23]
  plasma NT-proBNP levels: unaffected

## dulaglutide
[24]
  MACE-3 hazard ratio vs placebo: 0.88
[25]
  body weight loss vs vehicle: -2.5%
